Assays:
TGF-beta receptor type-1 = biological target: T1, TGF-beta receptor type-1 (Homo sapiens, UniProt P36897); assay: Inhibition of ALK5 by filter binding assay
T1 sequence (P36897 whole entry): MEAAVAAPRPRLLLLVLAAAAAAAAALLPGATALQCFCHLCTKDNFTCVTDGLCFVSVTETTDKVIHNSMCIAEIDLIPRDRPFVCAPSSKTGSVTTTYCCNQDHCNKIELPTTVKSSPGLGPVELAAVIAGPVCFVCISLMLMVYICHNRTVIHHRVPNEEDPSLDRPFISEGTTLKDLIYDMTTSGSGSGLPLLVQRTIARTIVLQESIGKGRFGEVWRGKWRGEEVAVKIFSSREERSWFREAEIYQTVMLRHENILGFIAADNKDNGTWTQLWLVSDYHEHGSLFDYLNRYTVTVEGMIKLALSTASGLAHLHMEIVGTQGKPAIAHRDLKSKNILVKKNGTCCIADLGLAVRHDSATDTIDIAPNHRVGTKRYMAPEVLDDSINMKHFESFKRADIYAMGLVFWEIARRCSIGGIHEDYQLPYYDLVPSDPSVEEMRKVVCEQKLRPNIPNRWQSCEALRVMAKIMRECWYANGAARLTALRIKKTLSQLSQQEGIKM

[1] = biological target: Proto-oncogene tyrosine-protein kinase Src (Homo sapiens, UniProt P12931); assay: Inhibition of c-Src
[2] = Inhibition of TGF-beta expressed in human A549 cells assessed as luciferase activity after 4 hrs by Smad2/3 reporter assay; format: cell-based
Outline: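 A549 human lung epithelial cells stably carrying a luciferase reporter driven by four tandem Smad2/3 binding sequences (p(SBE)4-Luc); cells given test compound together with TGF-β1 (2 ng/ml), cultured 4 h, then luciferase activity read by chemiluminescence (Steady Glo); IC50 values reported.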

[3] = Inhibition of TGF-beta mediated Smad2 phosphorylation in human A549 cells after 30 mins by Western blot; format: cell-based; details: A549, 0.5 h

Proto-oncogene tyrosine-protein kinase Src, sequence (P12931 2-536 limits assumed): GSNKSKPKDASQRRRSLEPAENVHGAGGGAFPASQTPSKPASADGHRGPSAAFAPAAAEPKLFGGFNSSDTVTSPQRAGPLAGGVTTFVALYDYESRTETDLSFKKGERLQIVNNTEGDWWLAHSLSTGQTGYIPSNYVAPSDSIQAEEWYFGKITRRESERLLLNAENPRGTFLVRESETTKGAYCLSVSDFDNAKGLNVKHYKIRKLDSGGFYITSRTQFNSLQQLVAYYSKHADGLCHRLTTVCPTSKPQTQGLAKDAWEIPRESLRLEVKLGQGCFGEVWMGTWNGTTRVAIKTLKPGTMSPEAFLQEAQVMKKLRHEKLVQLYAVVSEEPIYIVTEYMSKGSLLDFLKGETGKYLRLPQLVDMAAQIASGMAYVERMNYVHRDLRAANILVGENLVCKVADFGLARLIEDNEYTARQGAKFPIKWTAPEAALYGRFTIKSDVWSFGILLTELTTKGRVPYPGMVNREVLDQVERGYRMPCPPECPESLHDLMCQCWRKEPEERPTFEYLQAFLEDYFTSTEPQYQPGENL

| SMILES | IC50 [2] | also measured |
| --- | --- | --- |
| COc1cc2nccc(Oc3ccccc3C(=O)c3ccccc3)c2cc1OC | 4700 nM | IC50 (TGF-beta receptor type-1): 16000 nM; IC50 [1]: 4500 nM |
| COc1cc2nccc(Oc3ccc(C)cc3C(=O)c3ccccc3)c2cc1OC | 640 nM | IC50 [3]: 500 nM; IC50 (TGF-beta receptor type-1): 2700 nM; IC50 [1]: 1700 nM |
| COc1cc2nccc(Oc3cc(C)c(C)cc3C(=O)c3ccccc3)c2cc1OC | 1400 nM | – |
| COc1cc2nccc(Oc3cc(C)c(Cl)cc3C(=O)c3ccccc3)c2cc1OC | 2100 nM | – |
| COc1cc2nccc(Oc3ccc(Br)cc3C(=O)c3ccccc3)c2cc1OC | 3200 nM | – |
| COc1ccc(Oc2ccnc3cc(OC)c(OC)cc23)c(C(=O)c2ccccc2)c1 | > 10000 nM | – |
| COc1cc2nccc(Oc3ccc(Cl)cc3C(=O)c3ccccc3)c2cc1OC | 2700 nM | – |
| COc1cc2nccc(Oc3ccc(C)cc3C(=O)c3ccc(C(C)(C)C)cc3)c2cc1OC | 8500 nM | – |
| COc1cc2nccc(Oc3ccc(C)cc3C=O)c2cc1OC | > 10000 nM | – |
| COc1cc2nccc(Oc3ccc(C)cc3C(C)=O)c2cc1OC | 2300 nM | IC50 (TGF-beta receptor type-1): 4400 nM; IC50 [1]: 8400 nM |
| CCc1ccc(Oc2ccnc3cc(OC)c(OC)cc23)c(C(C)=O)c1 | 830 nM | – |
| CCCc1ccc(Oc2ccnc3cc(OC)c(OC)cc23)c(C(C)=O)c1 | 540 nM | – |
| COc1cc2nccc(Oc3ccc(C)cc3C(=O)C3CCCC3)c2cc1OC | 2200 nM | – |
| COc1cc2nccc(Oc3cc(C)c(Cl)cc3C(C)=O)c2cc1OC | 420 nM | – |
| COc1cc2nccc(Oc3ccc(C)cc3C(=O)N3CCCCC3)c2cc1OC | > 10000 nM | – |
| COc1cc2nccc(Oc3ccc(C)cc3C(=O)c3ccco3)c2cc1OC | 2700 nM | – |

| SMILES | IC50 [2] | also measured |
| --- | --- | --- |
| COc1cc2nccc(Oc3cc(C)c(C)cc3C(C)=O)c2cc1OC | 370 nM | IC50 [3]: 500 nM; IC50 (TGF-beta receptor type-1): 630 nM; IC50 [1]: 13000 nM |
| COc1cc(Oc2ccnc3cc(OC)c(OC)cc23)c(C(C)=O)cc1OC | > 10000 nM | – |
| COc1cc2nccc(Oc3ccccc3C(C)=O)c2cc1OC | > 10000 nM | – |
| CCC(=O)c1cc(OC)ccc1Oc1ccnc2cc(OC)c(OC)cc12 | 1100 nM | – |
| CCC(=O)c1ccc(OC)cc1Oc1ccnc2cc(OC)c(OC)cc12 | 1800 nM | – |
| COc1cc2nccc(Oc3ccc(C)cc3C(=O)c3ccno3)c2cc1OC | 2500 nM | – |
| COc1ccc(Oc2ccnc3cc(OC)c(OC)cc23)c(C(C)=O)c1 | 590 nM | – |
| CCCOc1ccc(Oc2ccnc3cc(OC)c(OC)cc23)c(C(C)=O)c1 | > 10000 nM | – |
| COc1cc2nccc(Oc3cc(C)ccc3C(C)=O)c2cc1OC | 5500 nM | – |
| CCCCc1ccc(Oc2ccnc3cc(OC)c(OC)cc23)c(C(C)=O)c1 | 2200 nM | – |
| COc1ccc(C(=O)c2ccccc2)c(Oc2ccnc3cc(OC)c(OC)cc23)c1 | 4900 nM | – |
| CCOc1ccc(Oc2ccnc3cc(OC)c(OC)cc23)c(C(C)=O)c1 | 5600 nM | – |
| COc1ccc(C(C)=O)c(Oc2ccnc3cc(OC)c(OC)cc23)c1 | 8800 nM | – |
| COc1cc2nccc(Oc3ccc(F)cc3C(C)=O)c2cc1OC | 3800 nM | – |
| CCC(=O)c1cc(C)ccc1Oc1ccnc2cc(OC)c(OC)cc12 | 620 nM | – |

Source: ChEMBL document CHEMBL1150385, “Synthesis and evaluation of [2-(4-quinolyloxy)phenyl]methanone derivatives: novel selective inhibitors of transforming growth factor-beta kinase” (J Med Chem, 2008)
